Measured values of several laboratories.
ABL1 F317L: Tyrosine-protein kinase ABL1 (ABL1, Homo sapiens, UniProt P00519, F317L)
ABL1 F317I non-phosphorylated: Tyrosine-protein kinase ABL1, non-phosphorylated (ABL1, Homo sapiens, UniProt P00519, F317I)

Compound | target | read-out | mode | method | concentration | quantity | result
CCCCC(=O)Nc1ccc(-c2ccc3ncn(CCC)c(=O)c3c2)cn1 | Tyrosine-protein kinase ABL1, phosphorylated (ABL1, Homo sapiens, UniProt P00519, F317L) | binding | – | competition with immobilised ligand | 0.5 µM | remaining binding | 97%
N#Cc1ccc(NC(=O)Nc2ccccc2)cc1 | Tyrosine-protein kinase ABL1, phosphorylated (ABL1, Homo sapiens, UniProt P00519, E255K) | cell-free assay | – | competition with immobilised ligand | 25 µM | remaining binding | 92%
C1=C/COCc2cc(ccc2OCCN2CCCC2)Nc2nccc(n2)-c2cccc(c2)COC/1 | ABL1 F317L | binding | – | – | 0.1 µM | remaining binding | 58%
CC#CC(=O)N1CCC[C@H]1c1nc(-c2ccc(C(=O)Nc3ccccn3)cc2)c2c(N)nccn12 | ABL1 F317I non-phosphorylated | enzyme activity | inhibitor | – | 1 µM | inhibition | 25%
C[C@H]1CC[C@H](n2c3cnccc3c3cnc(Nc4ccc5c(n4)CCN(C(=O)CO)C5)nc32)CC1 | Tyrosine-protein kinase ABL1, non-phosphorylated (ABL1, Homo sapiens, UniProt P00519) | binding | – | competition with immobilised ligand | 1 µM | remaining binding | 56%
C=CC(=O)N1CCC([C@@H]2CCNc3c(C(N)=O)c(-c4ccc(Oc5ccccc5)cc4)nn32)CC1 | Tyrosine-protein kinase ABL1, phosphorylated (ABL1, Homo sapiens, UniProt P00519, M351T) | enzyme activity | inhibitor | – | 1 µM | inhibition | 0%
CN1CCN(C(=O)c2ccc(NC(=O)Nc3ccc(N(C)c4ccnc(Nc5ccc(CS(C)(=O)=O)cc5)n4)cc3)cc2)CC1 | Tyrosine-protein kinase ABL1, phosphorylated (ABL1, Homo sapiens, UniProt P00519) | binding | – | competition with immobilised ligand | 1 µM | remaining binding | 30%
COc1ccc2oc(-c3ccc4nc(N)oc4c3)c/c(=N\c3ccccc3NC(=O)CCN)c2c1 | Tyrosine-protein kinase ABL1 (ABL1, Homo sapiens, UniProt P00519) | binding | – | – | 1 µM | remaining binding | 102%
CO[C@@H]1[C@H](N(C)C(=O)c2ccccc2)C[C@H]2O[C@]1(C)n1c3ccccc3c3c4c(c5c6ccccc6n2c5c31)C(=O)NC4 | ABL1 F317I non-phosphorylated | enzyme activity | inhibitor | – | 1 µM | inhibition | 0%
COc1ccc2[nH]c3c4[nH]c5ccc(OC)cc5c4c4c(c3c2c1)C(=O)NC4=O | ABL1 F317L | binding | – | – | 1 µM | remaining binding | 84%
